Data reported in ChEMBL document CHEMBL5034012, “Procainamide-SAHA Fused Inhibitors of hHDAC6 Tackle Multidrug-Resistant Malaria Parasites” (J Med Chem, 2021).
The source made the active and inactive calls. The rule behind the calls is not given here.

Experiments:
[1] = test system: Plasmodium falciparum; test: Antiplasmodial activity against Plasmodium falciparum stage IIb-III gametocytes assessed as abnormal morphology by measuring rounded/swollen at highest concentration measured after 72 hrs using Geimsa staining based assay; assay type: functional
Procedure, shortened: (§1)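 Day-4 stage IIb-III gametocytes (asexuals removed by N-acetyl glucosamine), about 1% gametocytemia at 2% hematocrit, treated 72h at 10, 5, 1 or 0.5 µM against 0.1% DMSO. Then washed and recultured with daily medium changes. Morphology and parasitemia scored daily on Giemsa-stained thin smears.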

[2] = test system: Plasmodium falciparum; test: Antiplasmodial activity against synchronized ring stage Plasmodium falciparum 3D7 assessed as parasite reduction rate in lag phase by measuring time required to achieve maximum speed of action at 10 times IC50 concentration; assay type: functional
Procedure, shortened: (§2)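 3D7 culture of mostly rings exposed to drug for 6, 24, 48, 72 or 96h. Then washed, serially diluted 1/3 in fresh RBC and grown 3 weeks. Growth read by SYBR-green I. Number of wells with growth used to back-calculate viable parasites at each time point and derive growth parameters. One experiment, run in duplicate.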

[3] = biological target: Histone deacetylase 1 (Homo sapiens, UniProt Q13547); test: Inhibition of human recombinant HDAC1 using Tosyl-Gly-ProLys(Ac)-AMC as substrate measured after 60 mins by fluorescence assay
Histone deacetylase 1, sequence (Q13547 whole entry): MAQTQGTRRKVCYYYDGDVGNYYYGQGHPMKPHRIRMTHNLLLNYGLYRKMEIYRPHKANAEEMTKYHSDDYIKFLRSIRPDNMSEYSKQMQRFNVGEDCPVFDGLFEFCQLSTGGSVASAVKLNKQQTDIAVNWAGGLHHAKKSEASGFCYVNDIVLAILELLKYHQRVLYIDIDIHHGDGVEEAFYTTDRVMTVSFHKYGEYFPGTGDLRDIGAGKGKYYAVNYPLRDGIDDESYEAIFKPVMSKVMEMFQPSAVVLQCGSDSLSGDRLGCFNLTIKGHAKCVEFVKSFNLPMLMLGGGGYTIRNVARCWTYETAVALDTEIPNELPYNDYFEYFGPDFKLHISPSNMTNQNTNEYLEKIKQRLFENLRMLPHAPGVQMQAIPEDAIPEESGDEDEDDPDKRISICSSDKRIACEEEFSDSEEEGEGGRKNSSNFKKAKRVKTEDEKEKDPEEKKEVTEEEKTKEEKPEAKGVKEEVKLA

[4] = biological target: Histone deacetylase 2 (Homo sapiens, UniProt Q92769); test: Inhibition of human recombinant HDAC2 using Tosyl-Gly-ProLys(Ac)-AMC as substrate measured after 60 mins by fluorescence assay
Histone deacetylase 2, sequence (Q92769 whole entry): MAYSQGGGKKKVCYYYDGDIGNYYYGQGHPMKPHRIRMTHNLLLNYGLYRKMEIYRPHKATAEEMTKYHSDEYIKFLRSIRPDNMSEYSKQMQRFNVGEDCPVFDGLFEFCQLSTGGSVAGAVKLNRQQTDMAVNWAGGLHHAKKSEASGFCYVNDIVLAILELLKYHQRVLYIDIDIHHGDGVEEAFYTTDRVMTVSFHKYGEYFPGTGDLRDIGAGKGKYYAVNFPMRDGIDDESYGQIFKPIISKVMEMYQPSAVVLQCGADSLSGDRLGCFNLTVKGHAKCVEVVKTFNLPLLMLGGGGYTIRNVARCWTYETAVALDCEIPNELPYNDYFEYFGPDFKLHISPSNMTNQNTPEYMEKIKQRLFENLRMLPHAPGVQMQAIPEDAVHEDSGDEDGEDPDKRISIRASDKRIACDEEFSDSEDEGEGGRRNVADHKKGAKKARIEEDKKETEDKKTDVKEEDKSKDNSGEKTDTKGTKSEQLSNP

[5] = test system: Plasmodium falciparum; test: Antiplasmodial activity against Plasmodium falciparum 3D7 assessed as DNA damage in trophozoite stage measured upto 72 hrs using Geimsa stain based parasite reduction rate assay; assay type: functional, organism-based; conditions: time hrs <=72
[6] = test system: Plasmodium falciparum; test: Antiplasmodial activity against ring stage Plasmodium falciparum 3D7 assessed as defective parasite division at 10 times IC50 concentration incubated for 24 hrs by transmission electron microscopy; assay type: functional, organism-based
Procedure, shortened: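 Harvested with Plasmagel and fixed in 4% PFA/0.1% glutaraldehyde. Gelatin-embedded; 60nm ultrathin sections. Anti-H3 (1/100) labelled with 10nm protein A-gold. Stained with methylcellulose/0.4% uranyl acetate and imaged by TEM at 120 kV.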

[7] = test system: Plasmodium falciparum; test: Inhibition of trophozoite-stage Plasmodium falciparum HDAC in using nuclear extract assessed as H4K16 hyperacetylation at 10 times IC50 concentration incubated for 4 hrs by Western blot analysis; conditions: in the assay text read “total extract” for “nuclear extract”
Procedure, shortened: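 Parasites exposed 4h at 10× IC50, with CQ and 0.1% DMSO as controls. Saponin-lysed (0.15%) and extracted in Laemmli/DTT buffer; 5.10⁶ parasites loaded per lane. Blots probed with anti-H4K16Ac (1/500) and anti-H3 (1/1000). H4K16Ac band intensity normalized to H3. Three independent experiments.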

[8] = test system: Plasmodium falciparum; test: Antiplasmodial activity against Cambodian multidrug-resistant Plasmodium falciparum isolate incubated for 96 hrs measured by SYBR Green 1 assay; assay type: functional, organism-based
Procedure, shortened: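 Cambodian isolates chosen by multidrug-resistance pattern, 10 per resistance type. Ring-synchronized cultures at 2% hematocrit and 1% starting parasitemia; 11-point 2-step dilutions from 500nM; 96h incubation, then SYBR-green I read-out. Mefloquine and monodesethylamodiaquine served as positive controls. Triplicate wells, one biological replicate per isolate.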

[9] = test system: Plasmodium falciparum; test: Antiplasmodial activity against asynchronous asexual culture of Plasmodium falciparum NF54 assessed as parasite growth inhibition; assay type: functional, organism-based
Procedure, shortened: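 Asynchronous asexual NF54 cultures exposed to 7-point, 2-step serial dilutions starting at 500nM. DHA served as positive control, DMSO as negative. IC50 interpolated from three independent experiments run in triplicate.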

[10] = test system: Plasmodium falciparum; test: Antiplasmodial activity against Plasmodium falciparum stage IIb-III gametocytes assessed as abnormal morphology by measuring fragile like extensions at highest concentration measured after 72 hrs using Geimsa staining based assay; assay type: functional; procedure, shortened: as §1
[11] = biological target: Histone deacetylase; test: Inhibition of human HDAC using human HeLa cell nuclear extract measured after 60 mins by fluorescence assay; assay type: tissue-based
[12] = test system: HepG2; test: cells; assay type: functional, cell-based; conditions: Homo sapiens, HepG2, 72 h
[13] = test system: Plasmodium falciparum; test: Antiplasmodial activity against synchronized ring stage Plasmodium falciparum 3D7 assessed as parasite reduction over one cycle upto 48 hrs at 10 times IC50 concentration; assay type: functional; conditions: time hrs <=48; procedure, shortened: as §2
[14] = biological target: Histone deacetylase 3 (Homo sapiens, UniProt O15379); test: Inhibition of human recombinant HDAC3 using Tosyl-Gly-ProLys(Ac)-AMC as substrate measured after 60 mins by fluorescence assay
Histone deacetylase 3, sequence (O15379 whole entry): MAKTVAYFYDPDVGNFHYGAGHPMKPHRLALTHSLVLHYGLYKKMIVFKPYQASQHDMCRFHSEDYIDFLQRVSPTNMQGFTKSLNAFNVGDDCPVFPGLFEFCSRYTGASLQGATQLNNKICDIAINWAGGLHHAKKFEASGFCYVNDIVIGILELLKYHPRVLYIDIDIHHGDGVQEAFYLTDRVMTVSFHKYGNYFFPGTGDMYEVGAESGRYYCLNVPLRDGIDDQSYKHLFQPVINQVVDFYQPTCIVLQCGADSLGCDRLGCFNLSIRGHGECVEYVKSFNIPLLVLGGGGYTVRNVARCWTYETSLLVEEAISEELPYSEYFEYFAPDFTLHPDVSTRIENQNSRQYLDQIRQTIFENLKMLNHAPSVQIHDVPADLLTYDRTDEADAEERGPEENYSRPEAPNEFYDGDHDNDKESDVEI

[15] = Inhibition of Plasmodium falciparum NF54 HDAC using extract measured after 60 mins by fluorescence assay
[16] = test system: Plasmodium falciparum; test: Antiplasmodial activity against Plasmodium falciparum 3D7 assessed as time to kill initial parasite load at 10 times IC50 concentration; assay type: functional
Procedure, shortened: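 Parasite reduction rate assay on 3D7 cultures containing mostly rings, with DHA and pyrimethamine as references. Exposure windows of 6, 24, 48, 72 and 96h; cells then washed, serially diluted 1/3 in fresh RBC and grown 3 weeks before SYBR-green I read-out. Number of wells with growth gives viable parasites per time point, per Sanz et al. One experiment in duplicate.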

[17] = test system: Plasmodium falciparum; test: Antiplasmodial activity against Plasmodium falciparum late stage IV-V gametocytes assessed as reduction in number of exflagellation centers in at 1 to 10 uM treated for 72 hrs; assay type: functional, organism-based; conditions: dose 1-10 µM
Procedure, shortened: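 Synchronous gametocytes induced; asexual forms removed with N-acetyl glucosamine for 5 days. Day-9 stage IV-V gametocytes, about 1% gametocytemia at 2% hematocrit, treated 72h at 10, 5, 1 or 0.5 µM against 0.1% DMSO. Then washed and recultured with daily medium changes. […], pelleted cells mixed 1:1 with human serum. Exflagellation centers counted over ≥10 fields at 40× within one hour. Two independent experiments; one-way ANOVA.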

Compound | Activity [1] | Time [2] | IC50 [3] | IC50 [4] | Activity [5] | Activity [6] | fold change (FC) [7] | IC50 [8] | IC50 [9] | Activity [10] | IC50 [11] | IC50 [12] | log(activity) [13] | IC50 [14] | IC50 [15] | LT99.9 [16] | Activity [17]
O=C(CCCCCCC(=O)Nc1ccc(C(=O)NC2CCNCC2)cc1)NO | <=90% | 6 h | 150 nM | 270 nM | Active | Active | 6 | 70 nM | 52 nM | <=90% | 140 nM | 230000 nM | 4.22 | 110 nM | 480 nM | 34.3 h | Active
CCN(CC)CCNC(=O)c1ccc(NC(=O)CCCCCCC(=O)NO)cc1 | <=90% | 0 h | 70 nM | 80 nM | Active | Active | 6 | 76 nM | 41 nM | <=90% | 60 nM | 8400 nM | 3.8 | 70 nM | 380 nM | 40.3 h | Active
